In ChEMBL document CHEMBL3085664, “Structure-activity relationship of imidazopyridinium analogues as antagonists of neuropeptide s receptor” (J Med Chem, 2013):
Active and inactive are the calls of the source. The calls are words filed in the database; no cut-off is given here.

Key:
Plasma [1] = experiment: AUClast in mouse plasma at 10 mg/kg, ip; format: ADME, organism-based; parameters: dose 10 mg/kg, route intraperitoneal, time 0 - last; settings: in vivo
In short: (§1)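 Mouse pharmacokinetics after a single 10 mpk intraperitoneal dose. Plasma and brain were sampled at 0, 0.083, 0.25, 0.5, 1, 2, 4, 8, 12 and 24 h. Concentrations are reported as the mean of N=3 at each time point, in ng/mL or nM for plasma and ng/g or nmol/g for brain.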

[2] = Plasma concentration in mouse at 10 mg/kg, ip after 24 hrs; format: ADME, organism-based; parameters: dose 10 mg/kg, route intraperitoneal; in short: as §1
Neuropeptide S receptor [3] = biological target: T1, Neuropeptide S receptor (Homo sapiens, UniProt Q6W5P4); experiment: Displacement of [125I]Tyr10-NPS from human neuropeptide S receptor expressed in CHO cells after 1.5 hrs by liquid scintillation counting; format: cell-based
T1 sequence (Q6W5P4 whole entry): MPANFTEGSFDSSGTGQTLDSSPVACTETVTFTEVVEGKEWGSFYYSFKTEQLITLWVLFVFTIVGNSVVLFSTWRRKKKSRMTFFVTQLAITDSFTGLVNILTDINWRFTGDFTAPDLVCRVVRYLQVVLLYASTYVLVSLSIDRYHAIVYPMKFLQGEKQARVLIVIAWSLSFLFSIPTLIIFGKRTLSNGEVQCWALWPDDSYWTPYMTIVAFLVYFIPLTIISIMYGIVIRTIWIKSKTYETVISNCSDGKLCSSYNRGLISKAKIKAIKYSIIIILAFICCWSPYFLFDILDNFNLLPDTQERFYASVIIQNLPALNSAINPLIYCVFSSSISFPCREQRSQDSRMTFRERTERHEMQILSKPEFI
In short: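 Whole CHO cells stably expressing human NPSR at 90–95% confluency in 24-well plates. Cells were incubated with 0.15 nM [125I]Y10-NPS plus increasing compound or unlabeled NPS in DMEM/0.1% BSA, 20°C, 1.5 hr. Nonspecific binding was defined with 1 µM unlabeled human NPS. Cells were washed, lysed in 1 N NaOH and counted by liquid scintillation. IC50 from one experiment in duplicate.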

[4] = Metabolic stability in mouse liver microsomes assessed as compound remaining after 15 mins in presence NADPH; format: ADME, Microsome; settings: read-out: Stability
In short: (§2)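 Compound was incubated with mouse liver microsomes, and percent parent remaining was determined at 15, 30 and 60 min. Values are means from a single experiment run in duplicate.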

[5] = Plasma concentration in mouse at 10 mg/kg, ip after 0.25 hrs; format: ADME, organism-based; parameters: dose 10 mg/kg, route intraperitoneal; in short: as §1
Plasma [6] = experiment: Tmax in mouse plasma at 10 mg/kg, ip; format: ADME, organism-based; parameters: dose 10 mg/kg, route intraperitoneal; settings: in vivo; in short: as §1
Plasma [7] = experiment: Cmax in mouse plasma at 10 mg/kg, ip; format: ADME, organism-based; parameters: dose 10 mg/kg, route intraperitoneal; settings: in vivo; in short: as §1
[8] = Metabolic stability in mouse liver microsomes assessed as compound remaining after 60 mins in absence NADPH; format: ADME, Microsome; settings: read-out: Stability; in short: as §2
Brain [9] = experiment: AUClast in mouse brain at 10 mg/kg, ip; format: ADME, organism-based; parameters: time 0 - last, dose 10 mg/kg, route intraperitoneal; settings: in vivo; in short: as §1
[10] = Metabolic stability in mouse liver microsomes assessed as compound remaining after 60 mins in presence NADPH; format: ADME, Microsome; settings: read-out: Stability; in short: as §2
[11] = Plasma concentration in mouse at 10 mg/kg, ip after 0.083 hrs; format: ADME, organism-based; parameters: dose 10 mg/kg, route intraperitoneal; in short: as §1
Rattus norvegicus [12] = experiment: Inhibition of alcohol-induced ERK-phosphorylation in rat in central amygdala at 1 mg/kg, ip; format: functional, organism-based; parameters: dose 1 mg/kg
[13] = Plasma concentration in mouse at 10 mg/kg, ip after 12 hrs; format: ADME, organism-based; parameters: dose 10 mg/kg, route intraperitoneal; in short: as §1
Mu-type opioid receptor [14] = biological target: T2, Mu-type opioid receptor (Homo sapiens, UniProt P35372); experiment: Displacement of radiolabeled DAMGO from human recombinant mu opioid receptor expressed in OPRM1 cells; format: cell-based
[15] = Ratio of AUC in brain to AUC in plasma in mouse at 10 mg/kg, ip; format: ADME, organism-based; parameters: dose 10 mg/kg, route intraperitoneal; settings: brain and plasma, read-out: Ratio AUC; in short: as §1
Plasma [16] = experiment: Half life in mouse plasma at 10 mg/kg, ip; format: ADME, organism-based; parameters: dose 10 mg/kg, route intraperitoneal; settings: in vivo; in short: as §1
Brain [17] = experiment: Drug level in mouse brain at 10 mg/kg, ip after 12 hrs; format: ADME, organism-based; parameters: dose 10 mg/kg, route intraperitoneal; settings: in vivo; in short: as §1
Brain [18] = experiment: Drug level in mouse brain at 10 mg/kg, ip after 24 hrs; format: ADME, organism-based; parameters: dose 10 mg/kg, route intraperitoneal; settings: in vivo; in short: as §1
Brain [19] = experiment: Drug level in mouse brain at 10 mg/kg, ip after 4 hrs; format: ADME, organism-based; parameters: dose 10 mg/kg, route intraperitoneal; settings: in vivo; in short: as §1
[20] = Cmax in mouse brain at 10 mg/kg, ip; format: ADME, organism-based; parameters: dose 10 mg/kg, route intraperitoneal; in short: as §1
[21] = Plasma concentration in mouse at 10 mg/kg, ip after 2 hrs; format: ADME, organism-based; parameters: dose 10 mg/kg, route intraperitoneal; in short: as §1
Brain [22] = experiment: Drug level in mouse brain at 10 mg/kg, ip after 0.083 hrs; format: ADME, organism-based; parameters: dose 10 mg/kg, route intraperitoneal; settings: in vivo; in short: as §1
Rattus norvegicus [23] = experiment: Anorectic activity in Wistar rat assessed as […] of NPS-induced reduction of food intake at 20 ug, icv after 15 to 60 mins; format: functional, organism-based
[24] = Plasma concentration in mouse at 10 mg/kg, ip after 0.5 hrs; format: ADME, organism-based; parameters: dose 10 mg/kg, route intraperitoneal; in short: as §1
Brain [25] = experiment: Drug level in mouse brain at 10 mg/kg, ip after 1 hrs; format: ADME, organism-based; parameters: dose 10 mg/kg, route intraperitoneal; settings: in vivo; in short: as §1
[26] = Metabolic stability in mouse liver microsomes assessed as compound remaining after 15 mins in absence NADPH; format: ADME, Microsome; settings: read-out: Stability; in short: as §2
[27] = Plasma concentration in mouse at 10 mg/kg, ip after 8 hrs; format: ADME, organism-based; parameters: dose 10 mg/kg, route intraperitoneal; in short: as §1
Neuropeptide S receptor [28] = biological target: T1, Neuropeptide S receptor; experiment: Antagonist activity at neuropeptide S receptor (unknown origin) expressed in CHO cells assessed as inhibition of NPS-induced ERK activation after 20 mins by HTRF assay; format: cell-based
[29] = Plasma concentration in mouse at 10 mg/kg, ip after 1 hrs; format: ADME, organism-based; parameters: dose 10 mg/kg, route intraperitoneal; in short: as §1
Brain [30] = experiment: Drug level in mouse brain at 10 mg/kg, ip after 0.25 hrs; format: ADME, organism-based; parameters: dose 10 mg/kg, route intraperitoneal; settings: in vivo; in short: as §1
Neuropeptide S receptor [31] = biological target: T1, Neuropeptide S receptor; experiment: Antagonist activity at neuropeptide S receptor (unknown origin) expressed in CHO cells assessed as cAMP level after 30 mins by […] assay; format: functional, cell-based; settings: read-out: IC50
In short: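 CHO cells stably expressing NPSR, 1800 cells/well in 1536-well format, seeded overnight at 37°C in medium without Geneticin. Stimulation buffer (PBS, 0.1% BSA, 0.05% Tween-20, 500µM Ro 20-1724, EC80 NPS) was added for 30 min at 37°C. cAMP was read by HTRF (d2-cAMP/cryptate anti-cAMP in lysis buffer, 30 min). IC50 is the mean with SD of two independent experiments, each run in duplicate.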

Neuropeptide S receptor [32] = biological target: T1, Neuropeptide S receptor; experiment: Antagonist activity at neuropeptide S receptor (unknown origin) expressed in CHO cells assessed as inhibition of NPS-induced calcium mobilization after 10 mins by fluorescence assay; format: functional, cell-based; settings: read-out: IC50
In short: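 CHO-NPSR cells, 2000/well in 1536-well plates, incubated overnight, then loaded with no-wash calcium dye for 1 h at 37°C. Compound in DMSO was added for 10 min. Baseline fluorescence was recorded 6 s at 1 Hz, then EC80 NPS in stimulation buffer was added and recording continued 4 min at 1 Hz on a kinetic reader. IC50 is the mean with SD of two independent experiments in duplicate.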

Plasma [33] = experiment: AUC (infinity) in mouse plasma at 10 mg/kg, ip; format: ADME, organism-based; parameters: time infinity, dose 10 mg/kg, route intraperitoneal; settings: in vivo; in short: as §1
Brain [34] = experiment: Drug level in mouse brain at 10 mg/kg, ip after 0.5 hrs; format: ADME, organism-based; parameters: dose 10 mg/kg, route intraperitoneal; settings: in vivo; in short: as §1
[35] = Plasma concentration in mouse at 10 mg/kg, ip after 4 hrs; format: ADME, organism-based; parameters: dose 10 mg/kg, route intraperitoneal; in short: as §1
Brain [36] = experiment: Drug level in mouse brain at 10 mg/kg, ip after 2 hrs; format: ADME, organism-based; parameters: dose 10 mg/kg, route intraperitoneal; settings: in vivo; in short: as §1
Brain [37] = experiment: Tmax in mouse brain at 10 mg/kg, ip; format: ADME, organism-based; parameters: dose 10 mg/kg, route intraperitoneal; settings: in vivo; in short: as §1
[38] = Metabolic stability in mouse liver microsomes assessed as compound remaining after 30 mins in presence NADPH; format: ADME, Microsome; settings: read-out: Stability; in short: as §2
Mu-type opioid receptor [39] = biological target: T2, Mu-type opioid receptor; experiment: Displacement of radiolabeled DAMGO from human recombinant mu opioid receptor expressed in […] at 10 uM; format: cell-based
Brain [40] = experiment: Drug level in mouse brain at 10 mg/kg, ip after 8 hrs; format: ADME, organism-based; parameters: dose 10 mg/kg, route intraperitoneal; settings: in vivo; in short: as §1
[41] = Metabolic stability in mouse liver microsomes assessed as compound remaining after 30 mins in absence NADPH; format: ADME, Microsome; settings: read-out: Stability; in short: as §2
Rattus norvegicus [42] = experiment: Toxicity in Wistar rat administered daily; format: organism-based; settings: in vivo

T2 sequence (P35372 whole entry): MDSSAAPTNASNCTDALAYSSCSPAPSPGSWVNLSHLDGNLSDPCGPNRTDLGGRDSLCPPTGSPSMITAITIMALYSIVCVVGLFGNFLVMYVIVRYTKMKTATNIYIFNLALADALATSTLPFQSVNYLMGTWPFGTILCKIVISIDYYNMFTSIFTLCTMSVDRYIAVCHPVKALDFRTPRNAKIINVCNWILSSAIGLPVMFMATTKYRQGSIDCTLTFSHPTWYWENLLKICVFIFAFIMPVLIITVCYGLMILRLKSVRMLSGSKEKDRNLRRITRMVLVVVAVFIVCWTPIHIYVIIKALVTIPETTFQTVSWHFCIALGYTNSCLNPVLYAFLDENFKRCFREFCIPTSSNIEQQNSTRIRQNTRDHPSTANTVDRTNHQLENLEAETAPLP

Work on `Cc1c(P(=S)(c2ccccc2)c2ccccc2)n2ccccc2[n+]1C/C=C/c1ccccc1.[Br-]` yielded an AUClast (Plasma [1]) of 2.24 µg·h/mL, a concentration at 24 h [2] of 0.054 µM and an IC50 (Neuropeptide S receptor [3]) of 3.5 nM. The remaining at 0.25 h [4] was 72%, the concentration at 0.25 h [5] was 1.32 µM and the Tmax (Plasma [6]) was 4.98 min. It also gave a Cmax (Plasma [7]) of 0.7 µg/mL, a remaining at 1 h [8] of 102% and an AUClast (Brain [9]) of 0.746 µg·h/mL. For the same compound, the remaining at 1 h [10] was 26%, the concentration at 0.083 h [11] was 1.5 µM and the inhibition (Rattus norvegicus [12]) was “Active”. For the same compound, the concentration at 12 h [13] was 0.126 µM, the IC50 (Mu-type opioid receptor [14]) was 580 nM and the Kp [15] was 33. For the same compound, the t1/2 (Plasma [16]) was 8.8 h, the Drug uptake (Brain [17]) was 93 nmol/g and the Drug uptake (Brain [18]) was 52 nmol/g. The Drug uptake (Brain [19]) was 53 nmol/g, the Cmax [20] was 0.043 µg/mL and the concentration at 2 h [21] was 0.386 µM. For the same compound, the Drug uptake (Brain [22]) was 30 nmol/g, the Activity (Rattus norvegicus [23]) was “Active” and the concentration at 0.5 h [24] was 1.15 µM. It also gave a Drug uptake (Brain [25]) of 44 nmol/g, a remaining at 0.25 h [26] of 102% and a concentration at 8 h [27] of 0.214 µM. The IC50 (Neuropeptide S receptor [28]) was 1.3 nM, the concentration at 1 h [29] was 0.556 µM and the Drug uptake (Brain [30]) was 52 nmol/g. It also gave an IC50 (Neuropeptide S receptor [31]) of 45 nM, an IC50 (Neuropeptide S receptor [32]) of 0.96 nM and an AUC (Plasma [33]) of 2.56 µg·h/mL. For the same compound, the Drug uptake (Brain [34]) was 53 nmol/g, the concentration at 4 h [35] was 0.245 µM and the Drug uptake (Brain [36]) was 57 nmol/g. It also gave a Tmax (Brain [37]) of 12 h, a remaining at 0.5 h [38] of 46% and an inhibition (Mu-type opioid receptor [39]) greater than 90%. For the same compound, the Drug uptake (Brain [40]) was 60 nmol/g, the remaining at 0.5 h [41] was 102% and the Activity (Rattus norvegicus [42]) was “Non-toxic”.
